Laboratory results published in ChEMBL document CHEMBL5653626 (ChemMedChem, 2016).

Columns and labels:
[1] = target: T1, Solute carrier family 2, facilitated glucose transporter member 1 (Homo sapiens, UniProt P11166); test: (§1) Inhibition of human GLUT1 expressed in human DLD-1 cells assessed as reduction in glucose uptake by measuring decrease in ATP production incubated for 15 mins in presence of oxidative phosphorylation inhibitor rotenone by CellTiter-Glo Luminescent Cell Viability Assay; type: cell-based
T1 sequence (P11166 whole entry): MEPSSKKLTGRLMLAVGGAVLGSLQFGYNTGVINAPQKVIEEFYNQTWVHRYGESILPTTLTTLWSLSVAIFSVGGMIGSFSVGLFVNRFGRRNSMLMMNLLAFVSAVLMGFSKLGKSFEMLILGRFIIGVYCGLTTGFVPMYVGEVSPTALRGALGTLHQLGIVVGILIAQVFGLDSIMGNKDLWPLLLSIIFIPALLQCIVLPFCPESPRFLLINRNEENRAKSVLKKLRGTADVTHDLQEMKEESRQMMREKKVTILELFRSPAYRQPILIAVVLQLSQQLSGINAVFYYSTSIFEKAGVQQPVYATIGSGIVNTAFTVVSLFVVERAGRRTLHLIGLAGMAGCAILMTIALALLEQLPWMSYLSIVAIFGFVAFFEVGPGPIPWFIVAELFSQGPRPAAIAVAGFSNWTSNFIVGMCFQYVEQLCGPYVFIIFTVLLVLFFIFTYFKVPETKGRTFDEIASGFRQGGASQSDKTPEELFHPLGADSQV

[2] = target: T2, Solute carrier family 2, facilitated glucose transporter member 2 (Homo sapiens, UniProt P11168); test: Inhibition of human GLUT2 expressed in CHO cells assessed as reduction in fructose uptake by measuring decrease in ATP production incubated for 15 mins in presence of oxidative phosphorylation inhibitor rotenone by CellTiter-Glo Luminescent Cell Viability Assay; type: cell-based
T2 sequence (P11168 whole entry): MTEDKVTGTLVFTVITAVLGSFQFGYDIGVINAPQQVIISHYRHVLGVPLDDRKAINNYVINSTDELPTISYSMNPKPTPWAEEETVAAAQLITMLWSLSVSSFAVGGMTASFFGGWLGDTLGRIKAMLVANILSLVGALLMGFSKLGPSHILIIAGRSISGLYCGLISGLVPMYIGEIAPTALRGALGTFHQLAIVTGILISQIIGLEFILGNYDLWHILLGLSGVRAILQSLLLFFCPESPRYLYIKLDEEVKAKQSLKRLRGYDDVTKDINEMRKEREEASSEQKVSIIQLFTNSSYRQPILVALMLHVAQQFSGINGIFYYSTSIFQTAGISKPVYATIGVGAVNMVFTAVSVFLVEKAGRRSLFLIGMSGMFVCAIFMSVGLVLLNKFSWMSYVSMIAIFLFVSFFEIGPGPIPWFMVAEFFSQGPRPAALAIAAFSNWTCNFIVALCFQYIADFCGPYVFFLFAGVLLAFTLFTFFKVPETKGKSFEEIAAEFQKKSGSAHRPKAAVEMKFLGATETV

[3] = target: T3, Solute carrier family 2, facilitated glucose transporter member 3 (Homo sapiens, UniProt P11169); test: Inhibition of human GLUT3 expressed in human GLUT1-/- DLD-1 cells assessed as reduction in glucose uptake by measuring decrease in ATP production incubated for 15 mins in presence of oxidative phosphorylation inhibitor rotenone by CellTiter-Glo Luminescent Cell Viability Assay; type: cell-based
T3 sequence (P11169 whole entry): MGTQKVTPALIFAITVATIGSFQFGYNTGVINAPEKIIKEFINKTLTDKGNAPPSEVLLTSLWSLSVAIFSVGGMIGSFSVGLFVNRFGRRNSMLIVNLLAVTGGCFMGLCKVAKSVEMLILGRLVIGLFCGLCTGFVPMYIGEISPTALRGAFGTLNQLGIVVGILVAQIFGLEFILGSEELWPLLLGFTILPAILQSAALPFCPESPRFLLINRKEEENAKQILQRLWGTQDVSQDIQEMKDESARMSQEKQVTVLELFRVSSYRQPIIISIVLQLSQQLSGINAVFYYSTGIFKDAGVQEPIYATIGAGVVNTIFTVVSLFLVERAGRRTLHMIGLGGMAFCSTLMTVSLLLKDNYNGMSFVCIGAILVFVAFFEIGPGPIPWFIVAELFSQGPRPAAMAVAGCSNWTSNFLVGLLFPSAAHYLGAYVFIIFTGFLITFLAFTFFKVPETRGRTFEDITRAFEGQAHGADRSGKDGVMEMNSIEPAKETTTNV

[4] = target: T4, Solute carrier family 2, facilitated glucose transporter member 4 (Homo sapiens, UniProt P14672); test: as §1, with “GLUT4” for “GLUT1”, “CHO” for “human DLD-1”, “preincubated” for “incubated”, “for 20 mins followed by glucose addition and measured after” for “for”; type: cell-based
T4 sequence (P14672 whole entry): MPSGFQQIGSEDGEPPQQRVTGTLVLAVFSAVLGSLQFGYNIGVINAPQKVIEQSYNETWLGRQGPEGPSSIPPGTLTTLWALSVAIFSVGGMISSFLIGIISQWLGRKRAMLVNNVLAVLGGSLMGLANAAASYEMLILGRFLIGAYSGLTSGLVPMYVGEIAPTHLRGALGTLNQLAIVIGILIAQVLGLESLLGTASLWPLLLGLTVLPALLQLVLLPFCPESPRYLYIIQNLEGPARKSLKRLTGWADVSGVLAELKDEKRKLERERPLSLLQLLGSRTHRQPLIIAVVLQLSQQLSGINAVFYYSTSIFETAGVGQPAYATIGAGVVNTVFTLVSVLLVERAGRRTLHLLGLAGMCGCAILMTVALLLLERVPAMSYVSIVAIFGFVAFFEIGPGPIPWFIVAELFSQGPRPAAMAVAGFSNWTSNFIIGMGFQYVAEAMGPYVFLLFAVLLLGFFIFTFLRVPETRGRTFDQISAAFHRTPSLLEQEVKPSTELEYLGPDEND

[5] = Clearance in rat hepatocytes; type: ADME, cell-based, Hepatocyte
[6] = Clearance in human liver microsomes; type: ADME, Microsome
[7] = Clearance in mouse liver microsomes; type: ADME, Microsome
[8] = Clearance in dog liver microsomes; type: ADME, Canis lupus familiaris, Microsome
[9] = Stability in human liver microsomes assessed as maximum bioavailability; type: ADME, Microsome; conditions: read-out: Fmax
[10] = Stability in mouse liver microsomes assessed as maximum bioavailability; type: ADME, Microsome; conditions: read-out: Fmax
[11] = Stability in dog liver microsomes assessed as maximum bioavailability; type: ADME, Canis lupus familiaris, Microsome; conditions: read-out: Fmax
[12] = Clearance in dog hepatocytes; type: ADME, cell-based, Canis lupus familiaris, Hepatocyte
[13] = Stability in dog hepatocytes assessed as maximum bioavailability; type: ADME, Canis lupus familiaris, Hepatocyte; conditions: read-out: Fmax
[14] = Efflux ratio of apparent permeability across basolateral to apical side over apical to basolateral side in human Caco-2 cells at 2 uM measured after 2 hrs; type: ADME, cell-based; conditions: caco-2, 2 h
Method in brief: (§2)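 Bidirectional Caco-2 transport at 2 μm over 2 h, apical→basolateral and basolateral→apical. Apparent permeability (P_app) is taken from compound transport. Efflux ratio is P_app B→A divided by P_app A→B.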

[15] = Apparent permeability across apical to basolateral side in human Caco-2 cells at 2 uM measured after 2 hrs; type: ADME, cell-based; conditions: caco-2, 2 h; method in brief: as §2
[16] = Stability in rat hepatocytes assessed as maximum bioavailability; type: ADME, Hepatocyte; conditions: read-out: Fmax
[17] = Clearance in monkey liver microsomes; type: ADME, Macaca mulatta, Microsome; conditions: rhesus monkey
[18] = Clearance in rat liver microsomes; type: ADME, Microsome
[19] = Stability in monkey liver microsomes assessed as maximum bioavailability; type: ADME, Macaca mulatta, Microsome; conditions: rhesus monkey, read-out: Fmax
[20] = Stability in rat liver microsomes assessed as maximum bioavailability; type: ADME, Microsome; conditions: read-out: Fmax
[21] = Clearance in human hepatocytes; type: ADME, cell-based, Hepatocyte
[22] = Stability in human hepatocytes assessed as maximum bioavailability; type: ADME, Hepatocyte; conditions: read-out: Fmax
[23] = Clearance in monkey hepatocytes; type: ADME, cell-based, Macaca mulatta, Hepatocyte; conditions: rhesus monkey
[24] = Stability in monkey hepatocytes assessed as maximum bioavailability; type: ADME, Macaca mulatta, Hepatocyte; conditions: rhesus monkey, read-out: Fmax
[25] = Stability in dog liver microsomes; type: ADME, Canis lupus familiaris, Microsome
[26] = Volume of distribution at steady state in Wistar rat at 0.3 mg/kg, iv; type: ADME, organism-based; conditions: in vivo
Method in brief: (§3)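 Single intravenous dose: 0.3 mg kg⁻¹ in male Wistar rats; 0.1 mg kg⁻¹ in female Beagle dogs. Plasma pharmacokinetics gave steady-state volume of distribution.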

[27] = Volume of distribution at steady state in Beagle dog at 0.1 mg/kg, iv; type: ADME, organism-based, Canis lupus familiaris; conditions: in vivo; method in brief: as §3
[28] = Dose normalized Cmax in Beagle dog at 0.2 mg/kg, po; type: ADME, organism-based, Canis lupus familiaris; conditions: in vivo

Structure (SMILES) | IC50 [1] [nM] | IC50 [4] [nM] | CLhep predicted [5] [mL/min/kg] | CLhep predicted [6] [mL/min/kg] | CLhep predicted [7] [mL/min/kg] | CLH [8] [mL/min/kg] | Fh [9] [%] | Fh [10] [%] | Fh [11] [%] | CLH [12] [mL/min/kg] | Fh [13] [%] | Papp [15] [×10⁻⁶ cm/s] | Fh [16] [%] | CLH [17] [mL/min/kg] | Fh [19] [%] | Fh [20] [%] | CLH [21] [mL/min/kg] | Fh [22] [%] | CLH [23] [mL/min/kg] | Fh [24] [%] | further results
Cc1c(NC(=O)c2cc(C(N)=O)nc3ccccc23)c(C(F)(F)F)nn1Cc1ccc(C#N)cc1 | 6 | 170 | 30 | 3.5 | 23.3 | 1 | 84 | 74 | 97 | 1.83 | 95 | – | – | – | – | – | – | – | – | – | IC50 [2]: 69000 nM; IC50 [3]: 580 nM; Ratio [14]: 3.7
Cc1c(NC(=O)c2cc(C(F)(F)F)nc3ccc(Br)cc23)c(C(F)(F)F)nn1Cc1ccc(F)cc1 | – | – | 43.3 | – | 36.7 | – | – | 59 | – | – | – | 0.35 | – | – | – | – | – | – | – | – | –
Cc1c(NC(=O)c2cc(C(N)=O)nc3cc(F)ccc23)c(C(F)(F)F)nn1Cc1ccc(C#N)cn1 | 4 | 620 | 0.667 | 3.17 | 6 | 0.017 | 86 | 93 | 100 | 0.017 | 100 | 1.6 | 99 | 6.7 | 84 | 91 | 0.5 | 98 | 5.33 | 88 | CLH [18]: 6.17 mL/min/kg
Cc1c(NC(=O)c2cc(C(N)=O)nc3cc(F)ccc23)c(C(F)(F)F)nn1Cc1ccc(C#N)cc1 [BAY-876] | – | 290 | 7.67 | 5.33 | – | – | 76 | 94 | 100 | 3.3 | 90 | – | 89 | 12.7 | 70 | 74 | 6.17 | 72 | 23.3 | 46 | Stability [25]: Stable; Vdss [26]: 0.79 L/kg; Vdss [27]: 1 L/kg; Cmax/dose [28]: 0.93 kg/L
